KCC2 mod: modulates chloride dependent transport by human KCC2; Q9H2X9; KCC2 cells, thallium flux FluoZin-2 fluorescence; B-score of Tl+ flux slope (higher = more flux/activation; lower = inhibition) at 10 µM; actives 2.2% (n = 190,000); AID 1456;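 active means thallium flux slope and its plate-corrected score both differing from the plate sample mean at a set confidence after two filtering rounds, in either direction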;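 further: slope of fluorescence scaled to starting intensity during 10 to 20 s after thallium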
KCNK9 inh: inhibitors of human KCNK9 two-pore domain potassium channel | actives 1.2% (n = 310,000) | HEK293 KCNK9, FluxOR thallium flux fluorescence; stronger effect = lower value | Q9NPC2 | AID 488922 | B-score at 10 µM;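 active means ratio B-score over 3 SD below the library mean, with starting fluorescence within 5 SD of its mean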;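 further: negative B-score means less thallium flux so channel inhibition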
KCNK3 inh: human KCNK3 channel inhibition, primary screen. O14649. CHO-KCNK3 thallium flux, FluxOR fluorescence; stronger effect = lower value. B-score at 10 µM. actives 0.84% (n = 340,000);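 active means B-score under library mean minus 4 SD, starting fluorescence ratio at most library mean plus 5 SD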;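 further: more negative B-score means stronger inhibition of thallium flux through KCNK3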
Target sequence (O14649 whole entry, looked up): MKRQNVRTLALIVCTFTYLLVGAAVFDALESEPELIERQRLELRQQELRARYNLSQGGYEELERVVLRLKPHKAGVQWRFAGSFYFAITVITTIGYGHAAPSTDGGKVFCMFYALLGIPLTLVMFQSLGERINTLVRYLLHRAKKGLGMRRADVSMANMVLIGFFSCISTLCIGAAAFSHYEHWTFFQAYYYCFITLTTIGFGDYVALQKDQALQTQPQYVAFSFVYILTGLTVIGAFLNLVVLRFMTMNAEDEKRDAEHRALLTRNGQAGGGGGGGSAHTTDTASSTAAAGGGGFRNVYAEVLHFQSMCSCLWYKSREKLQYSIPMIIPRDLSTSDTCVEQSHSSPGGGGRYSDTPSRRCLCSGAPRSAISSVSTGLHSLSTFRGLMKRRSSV
hERG protect: hERG (human) protection from proarrhythmic block; Q12809; actives 0.51% (n = 310,000); CHO-hERG, FluxOR thallium flux, dofetilide IC70 present; activation (rescue from dofetilide block), less the hit threshold, % at 10 µM;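 active means activation above the mean of controls blocked by dofetilide plus 5 SD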;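 further: thallium influx through hERG after potassium depolarization seen as dye fluorescence rise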
KCNQ1 act: human KCNQ1 channel potentiation or activation | P51787 | CHO-K1 KCNQ1, thallium flux FluxOR fluorescence; stronger effect = higher value | B-score at 10 µM | actives 0.35% (n = 310,000) | AID 2648;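 active means fluorescence ratio B-score, a plate-corrected score, at least three library SD, with initial intensity B-score within 5 SD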
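assay system = CHO-K1 cells stably expressing KCNQ1 | medium = assay buffer, equal DMSO in all wells | timing = 37 °C overnight plating, 90-min dark dye load, 20-min compound pretreatment | measured by = kinetic FluxOR thallium fluorescence, 10-s 1-Hz baseline, 110-s post-stimulus read | measure = fluorescence change relative to baseline, converted to B score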
KCNQ1 inh: human KCNQ1 channel inhibition | P51787 | CHO-K1 KCNQ1, FluxOR thallium flux fluorescence; stronger effect = higher value | B-score at 10 µM | actives 1.3% (n = 310,000) | AID 2642;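 active means compounds whose thallium flux B-score, printed positive for inhibition, exceeds three library SD while starting fluorescence stays within three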;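 further: channel opened by potassium depolarization with thallium stimulus after 20 min compound exposure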
* marks the source's active call; other numbers are inactive results; i = inactive; · = not tested or not shown. Compounds with a hit are over-represented: about 4.1% of the library has one in this group of screens.

SMILES | KCC2 mod | KCNK9 inh | KCNK3 inh | hERG protect | KCNQ1 act | KCNQ1 inh
O=C1c2cccc3c([N+](=O)[O-])ccc(c23)C(=O)N1c1ccccn1 | -0.612 | -6.59* | i | -13.6 | i | i
CCN(CC)C(=O)c1cc2sc3ccccc3c2s1 | · | -7.53* | i | -8.8 | i | i
CSc1nc2sc3c(c2c(=S)[nH]1)CC(C)(C)OC3 | · | i | i | 56.5* | 82* | i
Cc1ccc(C2=NN(CCC#N)C(=O)CO2)cc1 | · | i | i | -1.2 | i | i
CC(=O)c1cccc(NS(=O)(=O)c2ccc(C(=O)Nc3ccccc3)cc2)c1 | · | i | i | -6.3 | i | i
CC1CCCCC1NC(=S)NC(=O)c1sc2ccccc2c1Cl (centres undefined) | 2.07 | i | i | 7.2* | 9* | i
C/C(CC(=O)Nc1ccc(Cl)c(C(F)(F)F)c1)=N\NC(=O)c1ccccc1O | -2.93 | i | i | -14.7 | i | i
Cc1cc(NC(=O)CSc2nc(-c3ccc(Cl)cc3)cs2)no1 | 1.11 | i | i | -10.9 | i | i
O=[N+]([O-])/C=C\c1ccc(N2CCCC2)c(F)c1 | -1.4 | i | -9.59* | -12.5 | i | i
COc1ccccc1N1CCN(C(c2ccccc2Cl)c2nnnn2C(C)(C)C)CC1 (centres undefined) | -1.54 | · | i | · | · | ·
CCC1(c2ccccc2)SC(N)=NC1=O (centres undefined) | · | · | i | · | · | ·
O=C(N/N=C1/C(=O)c2cccc3cccc1c23)c1ccc(Cl)cc1 | 4.81* | i | i | 53.0* | 41* | i
CCOc1ccc(N(C)S(=O)(=O)c2ccc(C)c(C(=O)OCC(=O)c3c[nH]c4ccccc34)c2)cc1 | -0.218 | -7.59* | i | -10.4 | i | i
Oc1c(Br)cc(Br)cc1C=Nc1cccnc1 | · | i | i | -18.0 | 15* | i
Cc1ccc(C(=O)N/N=C/c2ccc(-c3ccc(Br)cc3[N+](=O)[O-])o2)o1 | · | i | i | -19.0 | i | 7*
S=C(NCCc1ccccn1)Nc1cc(Cl)cc(Cl)c1 | · | i | i | -10.9 | i | 6*
CC(=O)OCC1=C(C(=O)O)N2C(=O)C(NC(=O)c3ccc(F)cc3)C2SC1 (centres undefined) | 0.277 | i | i | -4.0 | i | i
COc1ccc(NC(=O)CCC(=O)c2ccc(F)cc2)cc1 | · | · | i | · | · | ·
CCOC(=O)/C(=N\Nc1ccccc1Cl)N1CCN(Cc2ccccc2)CC1 | -0.507 | -8.05* | i | -6.2 | i | 7*
Cc1ccc(Oc2cc(C)nc(-c3ccccc3O)n2)cc1 | · | i | i | -12.6 | i | i
O=C(CN1CCCC1c1ccc2c(c1)OCCO2)NC(=O)Nc1ccccc1 (centres undefined) | · | · | i | · | · | ·
CCC(=O)N=c1sc2c(OC)ccc(OC)c2n1C | -1.67 | i | i | -11.4 | i | i
CCCCCC(=O)OC(CN1CCCCCC1)CN1CCCC1=O (centres undefined) | -0.72 | i | i | -5.4 | i | 10*
COc1cc(/C=C2/C(=O)NN(c3ccccc3)C2=O)cc(Br)c1O | · | i | i | 6.8* | i | i
Cc1ccc(CSc2nnc(SCC(=O)N/N=C/C=C/c3ccco3)s2)cc1 | 0.873 | i | i | -3.4 | i | i
SMILES | KCC2 mod | KCNK9 inh | KCNK3 inh | hERG protect | KCNQ1 act | KCNQ1 inh
Cc1ccc(/C=c2/sc3n(c2=O)CCCN=3)o1 | -0.519 | i | i | -14.1 | i | 6*
COc1ccc(C(=O)CCS(=O)(=O)c2ccc(C)cc2)cc1OC | · | i | i | -7.5 | 8* | i
CCOc1ccc(-c2nc(S(=O)(=O)c3ccccc3)c(N3CCC(C(N)=O)CC3)o2)cc1 | · | i | i | -16.7 | i | i
Cc1cc(NC(=O)c2ccc(Cn3nc(C)c(Br)c3C)o2)no1 | · | i | i | -0.3 | i | i
COc1ccc(/C=N/NC(=O)c2ccn[nH]2)cc1COc1ccc([N+](=O)[O-])c(C)c1 | -1.13 | i | i | -7.9 | i | 6*
CCOC(=O)CN1C=C(c2ccc3ccccc3n2)C(C[N+](=O)[O-])c2ccccc21 (centres undefined) | -1.85 | i | i | -26.1 | i | 11*
CN(C)C1=NC[C@H](Cc2ccccc2)N1CC1CCCC1 | · | · | i | · | · | ·
Cc1noc(C)c1COc1ccccc1C(=O)NCCc1ccc(F)cc1 | · | · | i | · | · | ·
O=C(CSCc1ccccc1)N=Nc1c(O)[nH]c2ccccc12 | 8.59* | i | i | -8.8 | i | i
CCC1Nc2ncnc(N3CCCCC3)c2N(Cc2ccccc2)C1=O (centres undefined) | · | i | i | -9.3 | i | i
S=C(N/N=C/c1ccccc1Cl)Nc1ccccc1 | 15.6* | i | i | -3.8 | i | i
CN(c1ccccc1)S(=O)(=O)c1ccc(Cl)c(C(=O)Nc2ccccc2N2CCOCC2)c1 | · | · | i | · | · | ·
CN(Cc1ccccc1)C(=O)c1cccc(NC(=O)Cc2ccc(NC(=O)C3CCCN(C(=O)c4ccccc4)C3)cc2)c1 (centres undefined) | · | · | i | · | · | ·
CN1OC[C@@H]2CN(Cc3cc(Cl)cc(Cl)c3)[C@H](c3cccc(-c4ccccc4)c3)C[C@@H]21 | · | · | i | · | · | ·
COc1cc(/C=C2\SC(=S)N(NS(=O)(=O)c3ccccc3)C2=O)cc(OC)c1OC | 0.357 | i | i | -16.8 | i | i
CC(=O)N(CCC(Cc1ccccc1)c1ccc2c(c1)OCO2)Cc1ccc(Cl)cc1 (centres undefined) | -1.89 | -7.28* | -8.88* | -0.1 | i | 11*
CCn1c(=O)c2cc(C(=O)N(C)CC(OC)OC)sc2c2ccccc21 | · | i | i | -8.0 | i | i
CNC(=O)CN(c1ccc(C(C)C)cc1)S(C)(=O)=O | -0.0177 | i | i | -14.5 | i | i
CCCCCCCCOC(=O)c1cc([N+](=O)[O-])c(Sc2ncnc3nc[nH]c23)c([N+](=O)[O-])c1 | · | · | i | · | · | ·
Cc1ccccc1-c1cccc([C@@H]2C[C@H]3[C@H](CON3C)CN2C(=O)CCc2ccccc2)c1 | · | · | i | · | · | ·
Cc1cccc(C(=O)NC(=S)NNC(=O)c2ccc(Cl)cc2)c1 | 41.9* | i | i | 9.1* | i | i

Bioassay records (PubChem)
